This passage reports MIC, Activity and IC50 results from ChEMBL document CHEMBL6177922, “Antibacterial activity of the structurally novel C-2 amine-substituted analogues based on quinoxaline” (RSC Med Chem, 2025).

Data set [1] relates to Staphylococcus aureus. As to the kind of experiment: Antibacterial activity against drug sensitive Staphylococcus aureus RN4220 assessed as reduction in bacterial growth by broth microdilution method. The format is functional. In outline: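 MICs were determined by standard twofold serial broth microdilution in lysogeny broth (LB) medium.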
The subject of data set [2] is Staphylococcus aureus. The data set is described as follows: Antibacterial activity against methicillin-resistant Staphylococcus aureus USA300 assessed as reduction in bacterial growth by broth microdilution method. The format is functional. An outline of the steps: (§1)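 Twofold serial dilution (microdilution) MIC in lysogeny broth (LB) medium against drug-resistant strains: MRSA USA300, vancomycin-resistant Enterococci, Klebsiella pneumoniae.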
Background: In broth dilution the organism is exposed to a series of concentrations in liquid medium.

In a further data set the test system is Enterococcus. As to the kind of experiment: Antibacterial activity against vancomycin-resistant Enterococcus assessed as reduction in bacterial growth by broth microdilution method. The format is functional. An outline of the steps: as §1
The subject of data set [3] is Escherichia coli. The data set is described as follows: Antibacterial activity against Escherichia coli measured for 15 days. Conditions: time 15.0 day. The format is functional, organism-based. In outline: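 E. coli was serially subcultured in fresh medium, starting from the initial MIC. The MIC was redetermined every 24 h. A reference antibiotic was tested in parallel by twofold dilution. The regimen ran for 24 days in total.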

The test system of data set [4] is Staphylococcus aureus. The data set is described as follows: Antibacterial activity against methicillin-resistant Staphylococcus aureus measured for 9 days. The format is functional, organism-based. Conditions: time 9.0 day. In outline:
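Resistance development: MRSA serially subcultured in fresh medium starting from the initial MIC. MIC reassessed every 24 h over 24 days, alongside a reference antibiotic given in twofold dilutions.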

Data set [5] deals with Staphylococcus aureus. As to the kind of experiment: Bactericidal activity against methicillin-resistant Staphylococcus aureus at 2 times MIC incubated for 24 hrs by time kill assay. The format is functional, organism-based. An outline of the steps: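 Time-kill: MRSA grown 24 h at 37 °C, adjusted to ~2 × 10^6 CFU mL-1, exposed at 2× or 3× MIC with shaking at 37 °C. Aliquots taken at 0.5–13 h, serially diluted 10-fold in PBS, plated on Mueller–Hinton agar, counted after 24 h at 37 °C. Duplicate.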

The subject of data set [6] is Escherichia coli. As to the kind of experiment: Bactericidal activity against Escherichia coli at 2 to 3 times MIC incubated for 24 hrs by time kill assay. The format is functional, organism-based.
Data set [7] concerns Escherichia coli. The data set is described as follows: Bactericidal activity against Escherichia coli assessed as inhibition of bacterial growth at 3 times MIC incubated for 24 hrs by time kill assay. The format is functional, organism-based. In outline:
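Time-kill assay: E. coli was precultured for […] at 37 °C and adjusted to about 2 × 10^6 CFU mL−1. It was exposed to 3× MIC at 37 °C with shaking. Samples were taken at 0.5–13 h, serially 10-fold diluted in PBS and plated on Mueller–Hinton agar, and colonies were counted after 24 h at 37 °C. Run in duplicate.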

Another data set concerns MCF7. The data set is described as follows: Cytotoxicity against human MCF7 cells assessed as inhibition of cell growth incubated for 24 hrs by MTT assay. The format is functional, cell-based. Conditions: MCF7, 24 h. An outline of the steps: (§2)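 MTT assay with 24 h exposure of cells to the samples. IC50 is the concentration giving 50% growth inhibition, reported as mean ± S.D. of three independent experiments.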
(In general: Tetrazolium dyes change colour on reduction, which living cells bring about.)

A short description of data set [8]: Cytotoxicity against human HK-2 cells assessed as inhibition of cell growth incubated for 24 hrs by MTT assay. The format is toxicity, cell-based. In outline: as §2
Data set [9] relates to Staphylococcus aureus. The data set is described as follows: Antibiofilm activity against Methicillin-resistant Staphylococcus aureus assessed as reduction in number of viable cells at 8 times MIC incubated for 24 hrs. The format is functional, organism-based.
The test system of data set [10] is Escherichia coli. As to the kind of experiment: Antibiofilm activity against Escherichia coli assessed as reduction in number of viable cells at 2 times MIC incubated for 24 hrs. The format is functional, organism-based. An outline of the steps: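 E. coli was grown to mid-log phase and adjusted to 2 × 10^6 CFU mL−1. Biofilms were grown for 48 h, then the spent medium was removed and loose cells were washed off with PBS. Compound was added at MIC, 2× MIC or 4× MIC for 24 h, with a sterile-medium control. Biofilms were dispersed with trypsin–EDTA, 10-fold dilutions were plated, and colonies were counted after 24 h as log10 CFU mL−1.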

In data set [11] the test system is Staphylococcus aureus. The data set is described as follows: Antibacterial activity against methicillin-resistant Staphylococcus aureus assessed as reduction in viable bacterial count at 2 to 4 times MIC measured after 18 hrs. The format is functional, organism-based.
The test system of data set [12] is Staphylococcus aureus. As to the kind of experiment: Antibacterial activity against methicillin-resistant Staphylococcus aureus assessed as reduction in viable bacterial count measured after 18 hrs. The format is functional, organism-based.
For data set [13], the system named is Staphylococcus aureus. As to the kind of experiment: Antibacterial activity against methicillin-resistant Staphylococcus aureus assessed as increase in number of bacteria at 2 times MIC measured at 3 hrs. The format is functional, organism-based. An outline of the steps:
(§3)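 Cells washed three times in sterile saline by centrifugation, moved to fresh TSB at 37 °C. Viable counts plated on TSB agar at 2–17 h. PCE = t − c, the time for a 1-log rise in treated versus control. Run twice.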

In data set [14] the test system is Staphylococcus aureus. The data set is described as follows: Antibacterial activity against methicillin-resistant Staphylococcus aureus assessed as increase in number of bacteria at 3 times MIC measured up to 5 hrs. The format is functional, organism-based. An outline of the steps:
as §3

Data set [15] deals with Cell membrane. As to the kind of experiment: Induction of cell membrane permeabilization in Escherichia coli assessed as increase in fluorescence intensity at 3 times MIC incubated for 8 hrs by PI staining based confocal laser scanning microscopic analysis. The format is subcellular. An outline of the steps:
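Log-phase E. coli was washed and resuspended in PBS (10 mM, pH 7.2) at 2 × 10^6 CFU mL−1 (OD600 0.2–0.4). Cells were treated with 3× MIC for 8 h at 37 °C, with a PBS control, then stained with SYTO 9 and PI for 30 min in the dark and imaged by confocal microscopy. Run in duplicate.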

In data set [16] the test system is Cell membrane. As to the kind of experiment: Induction of cell membrane integrity in methicillin-resistant Staphylococcus aureus assessed as increase in K+ efflux at 3 times MIC by absorption spectrophotometric analysis. The format is subcellular. In outline:
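K+ leakage: mid-log MRSA (6 h) resuspended in 10 mM HEPES (pH 7.3)/5 mM glucose at ~2 × 10^6 CFU mL-1. Incubated with compound at 3× MIC at 37 °C for various times, PBS control. Supernatant K+ measured by atomic absorption spectrophotometry. Duplicate.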

Converted amounts (≈) assume the structure as drawn. The source made the active and inactive calls. No cut-off for these calls is given here.

In general, MIC refers to the lowest concentration found to suppress growth. As usually defined, the IC50 is the concentration that inhibits the measured activity by half. Take `CC(C)(C)c1ccc(CCNc2nc3ccccc3nc2N)cc1`: the MIC in the data set with Staphylococcus aureus [1] was 4 µg/mL (≈ 12.5 µM); in the data set with Staphylococcus aureus [2], 8 µg/mL (≈ 25 µM); with Enterococcus, more than 128 µg/mL. The outcome in the data set with Escherichia coli [3], with Staphylococcus aureus [4], in the data set with Escherichia coli [7], in the data set with Staphylococcus aureus [9], with Escherichia coli [10] and in the data set on Staphylococcus aureus [11] was Active. In addition, the result with Staphylococcus aureus [13], in the data set on Staphylococcus aureus [14] and in the data set on Cell membrane [16] was Active. The result with Staphylococcus aureus [5], with Escherichia coli [6] and with Cell membrane [15] was inactive. Moreover, the IC50 in the data set on MCF7 is 72.5 µg/mL (≈ 226 µM). In addition, in data set [8], the IC50 at 24 h was 146 µg/mL (≈ 454 µM). Besides, the Activity result in the data set on Staphylococcus aureus [12] is “Dose-dependent-effect”.
